This note sets out measurements from ChEMBL document CHEMBL3853360, “Combined Interactions with I1-, I2-Imidazoline Binding Sites and α2-Adrenoceptors To Manage Opioid Addiction” (ACS Med Chem Lett, 2016).

One assay addresses Nischarin (Rattus norvegicus, UniProt Q4G017). Put plainly: Displacement of [125I]-p-iodoclonidine from I1 receptor imidazoline binding site in Sprague-Dawley rat kidney cell membranes after 30 mins by liquid scintillation counting. In short, it runs like this:
(§1)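 Radioligand competition binding with pKi determined by displacement. I1 sites: [125I]-p-iodoclonidine on rat kidney membranes. I2 sites: [3H]-2-BFI on rat brain membranes. α2-ARs: [3H]-RX821002 on rat brain membranes.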
Background: Loss of bound radioactivity is the signal in a displacement assay; it reports binding, not function.

Assay [1] in a line: Displacement of [3H]-2-BFI from I2 receptor imidazoline binding site in Sprague-Dawley rat brain membranes after 30 mins by liquid scintillation counting. In kind it is cell membranes, Membrane. In short, it runs like this:
as §1

The target in assay [2] is T1, Alpha-2B adrenergic receptor (Homo sapiens, UniProt P18089).
T1 sequence (P18089 whole entry): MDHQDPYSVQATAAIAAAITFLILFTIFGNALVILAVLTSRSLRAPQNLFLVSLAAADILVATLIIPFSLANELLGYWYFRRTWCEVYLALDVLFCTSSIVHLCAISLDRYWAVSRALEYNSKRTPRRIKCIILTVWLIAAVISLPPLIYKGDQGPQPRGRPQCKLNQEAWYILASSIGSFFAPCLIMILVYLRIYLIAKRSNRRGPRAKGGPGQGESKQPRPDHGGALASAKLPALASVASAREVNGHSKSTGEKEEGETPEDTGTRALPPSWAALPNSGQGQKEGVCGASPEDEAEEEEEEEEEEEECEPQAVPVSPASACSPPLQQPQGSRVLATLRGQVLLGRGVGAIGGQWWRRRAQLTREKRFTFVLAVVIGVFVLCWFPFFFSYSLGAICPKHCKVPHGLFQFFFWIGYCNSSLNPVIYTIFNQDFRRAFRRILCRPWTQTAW
The assay can be described thus: Agonist activity at human alpha2b-AR expressed in CHO cells assessed as rate of acidification after 240 mins by cytosensor microphysiometric analysis. In kind it is cell-based. In short, it runs like this:
(§2)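 Functional assay in CHO cells stably expressing a single human α2-AR subtype (α2A, α2B or α2C), read on a Cytosensor microphysiometer. Outputs are pEC50, intrinsic activity and, for antagonism, pKb. Intrinsic activity is expressed as a fraction of the full agonist (−)-noradrenaline, set at 1. Values are mean ± SEM of 3–5 separate experiments.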

Assay [3] has as its target T2, Alpha-2C adrenergic receptor (Homo sapiens, UniProt P18825).
T2 sequence (P18825 whole entry): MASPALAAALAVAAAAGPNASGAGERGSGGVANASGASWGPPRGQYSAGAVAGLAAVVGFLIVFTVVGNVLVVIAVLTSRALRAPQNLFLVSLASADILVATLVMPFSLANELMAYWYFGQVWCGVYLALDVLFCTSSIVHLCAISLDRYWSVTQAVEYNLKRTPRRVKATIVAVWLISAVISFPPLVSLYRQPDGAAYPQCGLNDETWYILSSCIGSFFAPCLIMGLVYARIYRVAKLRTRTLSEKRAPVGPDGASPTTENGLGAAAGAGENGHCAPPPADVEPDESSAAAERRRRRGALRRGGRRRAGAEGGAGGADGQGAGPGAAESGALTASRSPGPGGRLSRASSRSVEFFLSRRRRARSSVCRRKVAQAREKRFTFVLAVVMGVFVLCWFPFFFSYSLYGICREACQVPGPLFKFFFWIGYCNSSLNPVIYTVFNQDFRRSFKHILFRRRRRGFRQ
Put plainly: Agonist activity at human alpha2c-AR expressed in CHO cells assessed as rate of acidification after 240 mins by cytosensor microphysiometric analysis. In kind it is cell-based. In short, it runs like this:
as §2

The target of assay [4] is T3, Alpha-2B adrenergic receptor (Homo sapiens) (UniProt P18089).
T3 sequence (whole entry): T1 sequence (P18089 whole entry)
Put plainly: Agonist activity at human alpha2b-AR expressed in CHO cells assessed as rate of acidification after 240 mins by cytosensor microphysiometric analysis relative to (-)-noradrenaline. In kind it is cell-based. In short, it runs like this:
as §2

In assay [5] the target is T4, Alpha-2C adrenergic receptor (Homo sapiens) (UniProt P18825).
T4 sequence (whole entry): T2 sequence (P18825 whole entry)
The assay can be described thus: Agonist activity at human alpha2c-AR expressed in CHO cells assessed as rate of acidification after 240 mins by cytosensor microphysiometric analysis relative to (-)-noradrenaline. The assay is classed as cell-based. In short, it runs like this: as §2

Assay [6] deals with T5, Alpha-2A adrenergic receptor (Homo sapiens) (UniProt P08913).
T5 sequence (whole entry): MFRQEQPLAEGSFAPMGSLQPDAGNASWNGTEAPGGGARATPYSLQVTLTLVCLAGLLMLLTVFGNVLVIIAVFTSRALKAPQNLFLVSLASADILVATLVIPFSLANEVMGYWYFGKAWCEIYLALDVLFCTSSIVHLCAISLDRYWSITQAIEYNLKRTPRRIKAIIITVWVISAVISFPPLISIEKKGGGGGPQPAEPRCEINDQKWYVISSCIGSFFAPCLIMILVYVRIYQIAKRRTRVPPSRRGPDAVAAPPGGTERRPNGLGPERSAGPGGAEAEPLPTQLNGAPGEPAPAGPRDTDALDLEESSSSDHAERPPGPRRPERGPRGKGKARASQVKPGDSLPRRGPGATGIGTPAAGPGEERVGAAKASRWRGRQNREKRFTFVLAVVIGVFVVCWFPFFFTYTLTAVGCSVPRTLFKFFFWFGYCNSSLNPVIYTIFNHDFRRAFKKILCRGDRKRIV
Put plainly: Antagonist activity at human alpha2a-AR expressed in CHO cells assessed as inhibition of (-)-noradrenaline-induced acidification rate after 240 mins by cytosensor microphysiometric analysis. In kind it is cell-based. In short, it runs like this: as §2

Assay [7] is described as follows: Reduction in morphine dependence expression in CD1 mouse assessed as inhibition of naloxone-precipitated jumping at 5 mg/kg, ip administered acutely 15 mins prior to naloxone challenge relative to control. The assay is classed as functional, organism-based.
Assay [8] is described as follows: Reduction in morphine dependence expression in CD1 mouse assessed as inhibition of naloxone-precipitated rearing frequency at 5 mg/kg, ip administered acutely 15 mins prior to naloxone challenge relative to control. The assay is classed as functional, organism-based.
The nature of assay [9]: Reduction in morphine dependence expression in CD1 mouse assessed as inhibition of naloxone-precipitated forepaw tremor frequency at 10 mg/kg, ip administered acutely 15 mins prior to naloxone challenge relative to control. The assay is classed as functional, organism-based.
Assay [10] in a line: Reduction in morphine dependence expression in CD1 mouse assessed as inhibition of naloxone-precipitated teeth chattering frequency at 10 mg/kg, ip administered acutely 15 mins prior to naloxone challenge relative to control. In kind it is functional, organism-based.
For assay [11], the system named is Mus musculus. The assay can be described thus: Reduction in morphine dependence acquisition in CD1 mouse assessed as inhibition of naloxone-precipitated jumping at 5 to 10 mg/kg, ip administered 15 mins prior to each morphine challenge relative to control. In kind it is functional. In short, it runs like this:
(§3)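 Mice received i.p. test compound (5 or 10 mg/kg) 15 min before each of repeated morphine injections, with vehicle and morphine-only controls. Withdrawal was then precipitated with naloxone. Jumping frequency and somatic signs (rearing, forepaw tremor, teeth chattering; summed frequency) were scored and compared with the morphine group. Data are mean ± SEM of 6–10 animals.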

In assay [12] the test system is Mus musculus. The assay can be described thus: Reduction in morphine dependence acquisition in CD1 mouse assessed as inhibition of naloxone-precipitated rearing frequency at 5 to 10 mg/kg, ip administered 15 mins prior to each morphine challenge relative to control. In kind it is functional. In short, it runs like this:
as §3

Assay [13] deals with Mus musculus. The assay can be described thus: Reduction in morphine dependence acquisition in CD1 mouse assessed as inhibition of naloxone-precipitated forepaw tremor frequency at 5 to 10 mg/kg, ip administered 15 mins prior to each morphine challenge relative to control. In kind it is functional. In short, it runs like this: as §3
Assay [14] deals with Mus musculus. The assay can be described thus: Reduction in morphine dependence acquisition in CD1 mouse assessed as inhibition of naloxone-precipitated teeth chattering frequency at 5 to 10 mg/kg, ip administered 15 mins prior to each morphine challenge relative to control. In kind it is functional. In short, it runs like this: as §3

Sequence of Nischarin (Q4G017 whole entry): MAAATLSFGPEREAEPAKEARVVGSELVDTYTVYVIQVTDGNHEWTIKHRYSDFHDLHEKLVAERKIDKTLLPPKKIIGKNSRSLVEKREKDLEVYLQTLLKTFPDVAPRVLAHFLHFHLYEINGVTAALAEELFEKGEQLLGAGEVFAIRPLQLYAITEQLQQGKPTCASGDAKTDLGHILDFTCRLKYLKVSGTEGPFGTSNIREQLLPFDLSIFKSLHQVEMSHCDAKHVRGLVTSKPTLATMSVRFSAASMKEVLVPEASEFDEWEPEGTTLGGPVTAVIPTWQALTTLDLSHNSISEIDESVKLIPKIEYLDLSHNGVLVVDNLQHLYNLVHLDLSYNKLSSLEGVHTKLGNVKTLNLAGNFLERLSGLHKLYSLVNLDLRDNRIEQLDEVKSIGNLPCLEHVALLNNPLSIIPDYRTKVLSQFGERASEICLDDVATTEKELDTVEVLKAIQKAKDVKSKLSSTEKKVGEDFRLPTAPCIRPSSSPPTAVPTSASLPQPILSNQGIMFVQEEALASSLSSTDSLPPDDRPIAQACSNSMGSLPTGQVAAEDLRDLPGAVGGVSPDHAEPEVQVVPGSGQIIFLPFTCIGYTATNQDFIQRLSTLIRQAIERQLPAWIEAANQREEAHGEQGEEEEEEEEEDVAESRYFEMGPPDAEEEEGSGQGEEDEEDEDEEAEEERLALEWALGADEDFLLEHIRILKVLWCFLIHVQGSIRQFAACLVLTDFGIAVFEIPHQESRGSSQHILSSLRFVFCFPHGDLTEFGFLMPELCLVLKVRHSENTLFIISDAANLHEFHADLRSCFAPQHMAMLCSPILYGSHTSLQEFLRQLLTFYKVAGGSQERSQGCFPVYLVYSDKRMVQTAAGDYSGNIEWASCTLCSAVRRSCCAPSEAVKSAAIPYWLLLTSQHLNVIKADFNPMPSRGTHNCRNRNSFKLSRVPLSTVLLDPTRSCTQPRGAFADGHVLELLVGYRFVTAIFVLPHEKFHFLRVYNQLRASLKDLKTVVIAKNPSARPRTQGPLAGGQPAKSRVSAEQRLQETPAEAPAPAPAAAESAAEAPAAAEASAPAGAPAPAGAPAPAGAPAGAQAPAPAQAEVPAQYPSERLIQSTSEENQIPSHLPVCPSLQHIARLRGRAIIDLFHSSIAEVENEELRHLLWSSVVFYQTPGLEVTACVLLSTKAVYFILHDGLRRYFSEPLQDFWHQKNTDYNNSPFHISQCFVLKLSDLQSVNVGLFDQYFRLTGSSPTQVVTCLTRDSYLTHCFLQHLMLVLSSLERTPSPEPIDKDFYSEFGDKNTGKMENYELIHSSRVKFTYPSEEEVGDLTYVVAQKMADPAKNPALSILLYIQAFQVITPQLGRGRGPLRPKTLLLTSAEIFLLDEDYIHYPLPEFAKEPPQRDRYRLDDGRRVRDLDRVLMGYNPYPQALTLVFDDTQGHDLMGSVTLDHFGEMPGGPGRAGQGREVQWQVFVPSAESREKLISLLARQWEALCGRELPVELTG

As for `Cc1ccccc1NCC1=NCCN1`, the affinity on Nischarin, expressed as Ki, was 2 nM. The molecule also yielded a pKi in [1] of 8.06. For the same molecule, the EC50 in assay [2] was 3160 nM; in [3] it was 21.9 nM. The Intrinsic activity is 0.4 in assay [4] and 0.8 in assay [5]. Also, the pKb in assay [6] was 7.58. The inhibition in assay [7] stood at 96%; in assay [8], 86%; in assay [9], 93%; in assay [10] it was 93%. Further, the “inhibition (INH)” value in the assay on Mus musculus [11], in the assay with Mus musculus [12], in the assay with Mus musculus [13] and in the assay with Mus musculus [14] was 80% throughout.

As usually defined, the Ki is the dissociation constant of the complex between target and ligand, obtained from inhibition or displacement. High values mean lower affinity, low ones higher affinity. The term pKi denotes the Ki on a negative log10 scale, so that one unit is a factor of ten. One may read the EC50 as the concentration giving half of the maximal effect. Broadly, the pKb is the negative decadic logarithm of the Kb, by convention in mol/L. One may read the inhibition as the share of the control response that was lost under treatment.
